Reference: ChEMBL document CHEMBL1137111, “Application of multi-component reactions to antimalarial drug discovery. Part 1: Parallel synthesis and antiplasmodial activity of new 4-aminoquinoline Ugi adducts” (Bioorg Med Chem Lett, 2004)

Tests used:
Format in all cases: functional, organism-based
Plasmodium falciparum [1] = assay: Antimalarial activity against chloroquine-sensitive Plasmodium falciparum D10
Plasmodium falciparum [2] = assay: Antimalarial activity against chloroquine-resistant Plasmodium falciparum K1
Plasmodium falciparum [3] = assay: Antimalarial activity against chloroquine-resistant Plasmodium falciparum W2
Method in brief: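 W2 parasites in RPMI-1640 with 10% human serum, synchronized with 5% D-sorbitol. From ring stage, exposed 48 h to a concentration series added from DMSO stocks (≤0.1% DMSO; controls 0.1% DMSO). Fixed 48 h in 1% formaldehyde/PBS pH 7.4 at room temperature, stained with 1 nM YOYO-1, and parasitemia read by flow cytometry. IC50 from % control parasitemia by nonlinear regression, duplicate experiments.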

Compound | IC50 (Plasmodium falciparum [1]) [nM] | IC50 (Plasmodium falciparum [2]) [nM] | IC50 (Plasmodium falciparum [3]) [nM]
CC(C)(C)NC(=O)CN(CCCNc1ccnc2cc(Cl)ccc12)C(=O)c1cnccn1 | 1370 | 2290 | 1650
CC(C)(C)NC(=O)CN(CCNc1ccnc2cc(Cl)ccc12)C(=O)c1cnccn1 | 710 | 1130 | 1190
O=C(CN(CCCNc1ccnc2cc(Cl)ccc12)C(=O)c1ccncc1)NC1CCCCC1 | 230 | 70 | 1560
O=C(CN(CCCNc1ccnc2cc(Cl)ccc12)C(=O)c1cnccn1)NC1CCCCC1 | 240 | 520 | 870
O=C(CN(CCNc1ccnc2cc(Cl)ccc12)C(=O)c1ccncc1)NC1CCCCC1 | 540 | 530 | 610
CC(C)(C)NC(=O)CN(CCNc1ccnc2cc(Cl)ccc12)C(=O)c1ccncc1 | 1060 | 1100 | 990
O=C(CN(CCCNc1ccnc2cc(Cl)ccc12)C(=O)c1ccc(O)cc1O)NC1CCCCC1 | 1670 | 3820 | 5930
O=C(CN(CCNc1ccnc2cc(Cl)ccc12)C(=O)c1cnccn1)NC1CCCCC1 | 790 | 1350 | > 10000
CC(C)(C)NC(=O)CN(CCCNc1ccnc2cc(Cl)ccc12)C(=O)c1ccncc1 | > 20000 | 18200 | 3800
